Experimental data: ChEMBL document CHEMBL5376022, “Design, synthesis and biological evaluation of novel pyrimidine derivatives as bone anabolic agents promoting osteogenesis via the BMP2/SMAD1 signaling pathway” (RSC Med Chem, 2024)
Calls of active or inactive are those of the source. The rule behind the calls is not given here.

Key:
Calvarial osteoblast [1] = assay: Induction of osteogenesis in BALB/c mouse calvarial osteoblast cells using PNPP as substrate assessed as increase in ALP activity at 0.1 to 10 nM measured after 48 hrs by spectrophotometry; assay type: functional, cell-based; details: Calvaria, dose 0.1-10 nM
Procedure, shortened: (§1)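 Neonatal BALB/c calvarial osteoblasts, 2 × 10³ cells per well, adhered 24 h, then exposed to compounds (1 pM to 1 μM range) in osteoblast differentiation medium for 48 h. Cells frozen overnight at −80 or −20 °C, thawed at 37 °C to expose ectoenzyme; p-nitrophenyl phosphate added and ALP activity read at 405 nm. Untreated cells as control.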

Calvarial osteoblast [2] = assay: Cytotoxicity in BALB/c mouse calvarial osteoblast cells at 0.001 to 1000 nM incubated for 48 hrs by MTT assay; assay type: toxicity, cell-based, Calvaria; details: 1 µM, dose 0.001-1000 nM
Procedure, shortened: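 Primary calvarial osteoblasts from 1–2 day old BALB/c pups (collagenase/dispase digests, α-MEM with 10% FBS) seeded at 2 × 10³ per well. MTT added for 4 h at 37 °C, formazan dissolved in DMSO, absorbance read at 570 nm.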

Calvarial osteoblast [3] = assay: Induction of cell proliferation of BALB/c mouse calvarial osteoblast cells at 0.001 nM incubated for 48 hrs by MTT assay relative to control; assay type: functional, Calvaria
Procedure, shortened: (§2)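 Primary calvarial osteoblasts from 1–2-day-old neonatal BALB/c pups, released by dispase/collagenase digestion and grown in α-MEM with 10% FBS. Seeded at 2 × 10³ cells per well, treated after 24 h for 48 h in α-MEM with 5% FBS, 10 mM β-glycerophosphate and 50 μg mL⁻¹ ascorbic acid. MTT added for 4 h at 37 °C, formazan dissolved in DMSO, absorbance read at 570 nm versus untreated cells.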

[4] = Induction of osteogenesis in BALB/c mouse MSC cells assessed as increase in mineral nodule formation at 0.1 nM treated for 21 days with compound refreshment for every 48 hrs by Alizarin red S staining based analysis relative to control; assay type: functional; details: time 21 day
Procedure, shortened: (§3)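 Bone marrow cells were flushed from the long bones of 6–8-week-old BALB/c mice and seeded at 2 × 10⁶ per well. Medium: 10% FBS, 100 nM dexamethasone, 50 μg mL⁻¹ ascorbic acid and 10 mM β-glycerophosphate. Compound and medium were renewed every 48 h for 21 days. Cells were fixed in 4% paraformaldehyde and stained with Alizarin red (pH 4.2). Stain was eluted with 10% cetylpyridinium chloride for 1 h and read at 595 nm versus control.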

Calvarial osteoblast [5] = assay: Induction of osteogenesis in BALB/c mouse calvarial osteoblast cells using PNPP as substrate assessed as increase in ALP activity at 0.001 to 10 nM measured after 48 hrs by spectrophotometry; assay type: functional, cell-based; details: Calvaria, dose 0.001-10 nM; procedure, shortened: as §1
Calvarial osteoblast [6] = assay: Induction of cell proliferation of BALB/c mouse calvarial osteoblast cells at 0.1 nM incubated for 48 hrs by MTT assay relative to control; assay type: functional, Calvaria; procedure, shortened: as §2
[7] = Induction of osteogenesis in BALB/c mouse MSC cells assessed as increase in mineral nodule formation at 0.001 nM treated for 21 days with compound refreshment for every 48 hrs by Alizarin red S staining based analysis relative to control; assay type: functional; details: time 21 day; procedure, shortened: as §3

Structure (SMILES)	Activity (Calvarial osteoblast [1])	Activity (Calvarial osteoblast [2])	Activity (Calvarial osteoblast [3]) [%]	Activity [4] [%]	Activity (Calvarial osteoblast [5])	Activity (Calvarial osteoblast [6]) [%]	Activity [7] [%]
CCCCCC(=O)Nc1nc(-c2ccc(Cl)cc2)c(Cl)c(-c2cc(OC)c(OC)cc2OC)n1	Active	Non-Toxic	~18	~27	–	–	–
CCCCCC(=O)Nc1nc(-c2ccc(Br)cc2)cc(-c2cc(OC)c(OC)cc2OC)n1	–	Non-Toxic	~22	~25	Active	~25	~24
